Results pooled from the literature.
Lines come from different studies, so protocols differ.
Organism: Plasmodium falciparum
Read-out: parasite growth

SMILES	assay	test system	setting	measurement	result
CCN1CCN(Cc2ccc(Nc3nc4ccc(Oc5ccnc(NC(=O)C6CCN(C)CC6)c5)cc4n3C)cc2C(F)(F)F)CC1	flow cytometry	DD2	72 h, blood stage	IC90	0.166 µM
CO[C@H]1/C=C/O[C@@]2(C)Oc3c(C)c(O)c4c(O)c(c(/C=N/N5CCN(C)CC5)c(O)c4c3C2=O)NC(=O)/C(C)=C\C=C\[C@H](C)[C@H](O)[C@@H](C)[C@@H](O)[C@@H](C)[C@H](OC(C)=O)[C@@H]1C		DD2	drug-resistant strain, blood stage	IC50	0.573 µM
c1cc([C@H]2CC[C@]3(CC2)OO[C@]2(O3)C3CC4CC(C3)CC2C4)ccc1OCCN1CCOCC1		W2	drug-resistant strain, blood stage	IC50	0.011 µM
COc1cc(/C=C/c2cc(/C=C/c3ccc(O)c(OC)c3)n(-c3cccc([N+](=O)[O-])c3)n2)ccc1O		K1	drug-resistant strain, blood stage	EC50	16.7 µM
CCCCCCCCNC(C)C(O)c1ccc(SC(C)C)cc1 (centres unmarked)		K1	drug-resistant strain, blood stage	IC50	0.0051 µM
COc1cc(/C=C/c2cc(/C=C/c3ccc(O)c(OC)c3)n(-c3ccc(Cl)cc3Cl)n2)ccc1O		K1	drug-resistant strain, blood stage	EC50	25.9 µM
C[C@@H]1CC[C@H]2[C@@H](C)C(=O)O[C@@H]3O[C@@]4(C)CC[C@@H]1[C@]32OO4		NF54	blood stage	IC50	0.0112 µM
N=C(CC(O)c1cc2c(F)cc(F)cc2c2cc(C(F)(F)F)ccc12)NCc1ccc(F)cc1 (centres unmarked)	ELISA	3D7 DD2	blood stage	IC50	> 0.1 µM
CC(=O)[C@@]1(O)[C@H](O)C[C@H]2[C@@H]3CCC4=CC(=O)CC[C@]4(C)[C@H]3CC[C@@]21C		DD2	drug-resistant strain, blood stage	IC50	0.617 µM
N=C(CC(O)c1cc2c(F)cc(F)cc2c2cc(C(F)(F)F)ccc12)Nc1cccc(F)c1 (centres unmarked)	ELISA	3D7 DD2	blood stage	IC50	~0.002 µM
COc1cc(/C=C/C(=O)C(=Cc2ccccc2)C(=O)/C=C/c2ccc(O)c(OC)c2)ccc1O		K1	drug-resistant strain, blood stage	EC50	17.1 µM
N=C(CC(O)c1cc2c(F)cc(F)cc2c2cc(C(F)(F)F)ccc12)Nc1ccc(-c2ccc(F)cc2)cc1 (centres unmarked)	ELISA	3D7 DD2	blood stage	IC50	~0.005 µM
COc1cc(C=C(C(=O)/C=C/c2ccc(O)c(OC)c2)C(=O)/C=C/c2ccc(O)c(OC)c2)ccc1O		K1	drug-resistant strain, blood stage	EC50	18.8 µM
N=C(N)N/N=C/c1c(Cl)cccc1Cl		K1	drug-resistant strain, blood stage	IC50	0.931 µM
N=C(CC(O)c1cc2c(F)cc(F)cc2c2cc(C(F)(F)F)ccc12)Nc1ccc(N2CCC(F)(F)CC2)cc1 (centres unmarked)	ELISA	3D7	72 h, blood stage	IC50	0.0336 µM
CCN(CC)CCCC(C)Nc1ccnc2cc(Cl)ccc12 (centres unmarked)		DD2	drug-resistant strain	IC50	0.0768 µM
Cc1cc(F)cc(C)c1NC(=N)CC(O)c1cc2c(F)cc(F)cc2c2cc(C(F)(F)F)ccc12 (centres unmarked)	ELISA	3D7	72 h, blood stage	IC50	0.0116 µM
C[C@@H]1CC[C@H]2[C@@H](C)C(=O)O[C@@H]3O[C@@]4(C)CC[C@@H]1[C@]32OO4		DD2	72 h, drug-resistant strain, blood stage	IC50	0.0091 µM
CC(C)(C)CNC(=N)CC(O)c1cc2c(F)cc(F)cc2c2cc(C(F)(F)F)ccc12 (centres unmarked)	ELISA	3D7	72 h, blood stage	IC50	6.02 µM
COc1cc(/C=C/C(=O)C(=Cc2ccc(O)cc2)C(=O)/C=C/c2ccc(O)c(OC)c2)ccc1O		K1	drug-resistant strain, blood stage	EC50	13.3 µM
